Screening data: PubChem BioAssay, several laboratories
Bcl-xL primary: inhibitors of human Bcl-xL, primary screen, biochemical, fluorescence polarization, HTS; Bcl-2-like protein 1 (Homo sapiens), Q07817; GST-Bcl-xL / FITC-Bim BH3 peptide fluorescence polarization; inhibition, % at 10.9 µM; 0.7% of 320,000 active; AID 2129, 2009;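 active = inhibition above the mean of all tested compounds plus 3 SD, cutoff set per campaign, cut at about 30% in these data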;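 also: 0% = DMSO wells and 100% = unlabeled Bim-BH3 peptide competitor; inhibitors lower millipolarization by displacing the labeled peptide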
EBV gp42 inh: Epstein-Barr virus gp42 inhibitors, primary screen, biochemical, uHTS, fluorescence polarization | Glycoprotein 42 (Epstein-Barr virus (strain AG876)), Q1HVG2 | Fluorescence polarization binding assay, mP read-out | inhibition, % (tested at 21.74 µM) | 0.42% of 220,000 active | AID 1085, 2008; in the data active = inhibition above about 50%
Target sequence (Q1HVG2 whole entry, looked up): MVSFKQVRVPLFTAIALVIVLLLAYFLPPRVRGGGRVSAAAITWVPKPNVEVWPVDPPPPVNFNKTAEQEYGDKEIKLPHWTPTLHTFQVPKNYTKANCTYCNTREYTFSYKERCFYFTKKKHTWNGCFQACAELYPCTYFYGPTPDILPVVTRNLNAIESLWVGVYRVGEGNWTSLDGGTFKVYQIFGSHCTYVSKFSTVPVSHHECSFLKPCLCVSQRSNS
IMP-1 inh-1: IMP-1 metallo-beta-lactamase inhibitors, primary screen, biochemical, epi-absorbance readout, Pseudomonas aeruginosa enzyme; purified IMP-1, nitrocefin hydrolysis, epi-absorbance fluorescence; inhibition, % at 5.6 µM; 0.45% of 290,000 active; metallo-beta-lactamase IMP-1 (Pseudomonas aeruginosa);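 active = inhibition above the mean plus 3 SD of all compounds in the same screening run, cut at about 4.5% in these data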;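 also: 0% = IMP-1 with DMSO and 100% = DMSO wells lacking enzyme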
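Material – recombinant IMP-1 enzyme, purified · Amount – IMP-1 0.2 nM before substrate addition · Medium – HEPES buffer pH 7.1 with ZnSO4 and Brij 35 · Timing – 25 °C, 15 min preincubation, 25 min reaction · Measured by – plate fluorescence quenching by hydrolysis product, ex 480/em 530 nm · Read-out – percent enzyme inhibition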
MEX-5 binding: MEX-5 zinc finger RNA-binding disruptors – biochemical, C. elegans, fluorescence polarization, MLPCN library, primary screen; 0.38% of 300,000 active; MEX-5/FITC-TCR2 RNA binding; stronger effect = lower value; activity score (negative = inhibition of binding), % at 10 µM;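 active = inhibition past about -25% in most replicates, and total fluorescence under double the plate's negative control median, limit read from the data; inconclusive = replicates evenly split on the limit, or fluorescence at least double controls; inactive = too little inhibition in most replicates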;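 also: 0% = DMSO and -100% = 5 µM competing unlabeled TCR2 RNA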
Target sequence (Q9XUB2 whole entry, looked up): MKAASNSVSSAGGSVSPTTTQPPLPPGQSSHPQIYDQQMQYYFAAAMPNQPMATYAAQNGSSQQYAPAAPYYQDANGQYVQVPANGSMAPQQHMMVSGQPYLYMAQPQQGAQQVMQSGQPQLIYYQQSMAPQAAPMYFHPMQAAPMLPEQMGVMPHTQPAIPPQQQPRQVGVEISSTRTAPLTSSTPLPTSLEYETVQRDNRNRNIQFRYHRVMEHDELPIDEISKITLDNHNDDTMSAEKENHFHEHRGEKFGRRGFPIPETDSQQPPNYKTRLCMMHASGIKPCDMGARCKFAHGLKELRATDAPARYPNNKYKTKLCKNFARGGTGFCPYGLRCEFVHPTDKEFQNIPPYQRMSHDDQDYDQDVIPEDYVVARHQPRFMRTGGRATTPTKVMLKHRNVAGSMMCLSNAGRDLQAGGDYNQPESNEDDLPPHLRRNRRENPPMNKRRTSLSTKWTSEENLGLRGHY
VIM-2 inh: VIM-2 metallo-beta-lactamase inhibitors, primary screen, biochemical, epi-absorbance readout, Pseudomonas aeruginosa enzyme; purified VIM-2, nitrocefin hydrolysis, epi-absorbance fluorescence; inhibition, % at 5.6 µM; 0.89% of 290,000 active;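 active = inhibition above the mean of all tested compounds plus 3 SD, cutoff set per screening run, cut at about 7.5% in these data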;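 also: red hydrolysis product quenches plate fluorescence so inhibitors raise well fluorescence; 0% = enzyme with DMSO and 100% = DMSO without enzyme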
GLD-1 RNA inh: GLD-1/TGE RNA complex disruptors, primary screen, biochemical, fluorescence polarization. purified GLD-1 + fluorescein TGE RNA. Female germline-specific tumor suppressor gld-1 (Caenorhabditis elegans), Q17339. inhibition, % at 5.96 µM. 0.44% of 320,000 active;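 active = percent inhibition above a per-plate cutoff, the plate mean of test compounds plus 3 SD, cut at about 30% in these data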;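 also: 0% = DMSO wells with GLD-1 and probe and 100% = wells lacking GLD-1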
IMP-1 inh-2: IMP-1 metallo-beta-lactamase inhibitors, confirmation, selectivity assay for selective VIM-2 inhibitor project, biochemical, epi-absorbance readout, triplicate; shares compounds with VIM-2 inh; purified IMP-1, nitrocefin hydrolysis, epi-absorbance fluorescence; inhibition, % at 5.6 µM; 1,300 tested, under 10 active; AID 1856, 2009; call rule not given here;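 also: 0% = enzyme with vehicle and 100% = vehicle without enzyme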
VIM-2 FRET ctr: VIM-2 inhibitors in FRET format, confirmation, artefact control for selective VIM-2 inhibitor project, biochemical, epi-absorbance artifact exclusion; shares compounds with VIM-2 inh; purified VIM-2, CCF2 FRET substrate hydrolysis; inhibition, % at 5.6 µM; 23% of 1,300 active;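 active = inhibition above the mean of all tested compounds plus 3 SD, cut at about 19% in these data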;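 also: 0% = VIM-2 plus DMSO and 100% = no enzyme wells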
TEM-1 counter: TEM-1 serine beta-lactamase inhibitors, counter-screen for VIM-2 inhibitor project, biochemical, epi-absorbance, HTS. shares compounds with VIM-2 inh. Purified TEM-1, nitrocefin hydrolysis, epi-absorbance fluorescence. inhibition, % at 5.6 µM. 3% of 1,300 active;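 active = inhibition above that campaign's mean inhibition plus 3 SD, cut at about 0.46% in these data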;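 also: 0% = TEM-1 with DMSO and 100% = TEM-1 with 100 µM potassium clavulanate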
VIM-2 inh conf: VIM-2 metallo-beta-lactamase inhibitors, confirmation, biochemical, epi-absorbance, hits shared with IMP-1 screen; shares compounds with VIM-2 inh; inhibition, % at 5.6 µM; purified VIM-2, nitrocefin hydrolysis; 96% of 1,300 active; AID 2187, 2009;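 active = inhibition of the VIM-2 beta-lactamase enzyme above about 11% from the earlier first-round screen, limit read from the data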;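 also: 0% = VIM-2 with DMSO and 100% = buffer wells without enzyme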
Starred values were filed as active, the others as inactive; ? = inconclusive; . = no result shown. Shown are actives, neighbours in structure and some others; about 2.2% of the full set was active somewhere.

SMILES | Bcl-xL primary | EBV gp42 inh | IMP-1 inh-1 | MEX-5 binding | VIM-2 inh | GLD-1 RNA inh | IMP-1 inh-2 | VIM-2 FRET ctr | TEM-1 counter | VIM-2 inh conf
Cc1ccc(C(=O)Nc2cccc(C(=O)N/N=C/c3ccc(F)cc3)c2)cc1 | 1 | . | 0 | -1 | -3 | 7 | . | . | . | .
c1ccc(CNc2c3ccccc3nc3ccccc23)cc1 | 3 | . | -2 | -2 | 22* | -3 | -3 | 1 | -5 | 32*
CSc1ccc(/C=C(\C(=O)O)c2ccc(S(=O)(=O)N3CCCC3)s2)cc1 | 4 | . | . | . | . | -2 | . | . | . | .
Cc1ccc(S(=O)(=O)N(C)c2ccc(C(=O)NCc3ccccc3F)cc2)cc1 | -11 | . | . | -1 | . | 1 | . | . | . | .
Cc1cccc(C(=O)Nc2ccc3c(c2)ncn3C)c1 | 2 | . | -1 | 1 | -1 | 0 | . | . | . | .
Cc1ccc(N2C(=O)[C@@H]3[C@H](C2=O)C2CCCN2[C@@H]3C(=O)c2ccccc2)cc1 (stereo partly drawn) | 78* | 42 | 0 | -16 | 0 | 48* | . | . | . | .
CCCc1cc(=O)oc2c3c(cc(OCC(=O)N[C@@H](C)C(=O)O)c12)OC(C)(C)CC3 | 3 | . | 0 | -1 | 18* | 5 | -3 | 41* | -3 | 24*
COc1cc(OC)c(-c2nn3c(-c4ccco4)nnc3s2)cc1OC | . | -3 | 4 | . | 36* | . | -2 | -5 | -4 | 42*
c1ccc2cc(CNCc3cccc4ccccc34)ccc2c1 | -3 | -6 | -3 | 1 | -4 | -1 | . | . | . | .
COc1ccc(-c2n[nH]c(=S)n2-c2ccc3c(c2)OCCO3)cc1 | -15 | -9 | -5 | -1 | 13* | 4 | -3 | 34* | -8 | 19*
O=C(NCc1ccon1)c1ccc(OC2CCN(CCc3ccccc3)CC2)cc1 | 2 | -14 | -2 | -1 | -3 | 11 | . | . | . | .
CCOc1cccc(C(=O)NC(=S)Nc2ccccc2)c1 | -1 | -16 | -3 | 1 | -2 | 1 | . | . | . | .
CCCOc1ccc(-c2c(C(=O)N/N=C(\C)c3cccnc3)nnn2-c2nonc2N)cc1 | 0 | . | 1 | -2 | -1 | 0 | . | . | . | .
Cc1c(OC(C)C(=O)NCCN2CCOCC2)ccc2c(-c3ccccc3)cc(=O)oc12 (stereo not drawn) | 4 | . | -1 | 1 | 1 | -2 | . | . | . | .
COc1cc(-c2nc3ccc(N4CCN(C)CC4)cc3[nH]2)cc(OC)c1OC | 3 | -9 | 2 | -1 | 13* | 7 | -4 | 0 | -8 | 26*
COc1ccc(CCn2c(SCCN3CCCCC3)nc3ccccc3c2=O)cc1OC | 3 | -6 | -3 | 0 | 75* | 1 | -2 | 0 | -5 | 84*
CC(=O)NC(=S)Nc1ccccc1C(=O)Nc1ccccc1 | 7 | 4 | 28* | 9 | 0 | 2 | . | . | . | .
O=S(=O)(/N=C(/Nc1cccnc1Cl)c1ccccc1)c1ccccc1 | . | . | . | . | . | 2 | . | . | . | .
C=CCSc1nnc2nc3c(nn12)c1cc(C)ccc1n3CC=C | 12 | -11 | -3 | 2 | 15* | 5 | -2 | 3 | -5 | 19*
Clc1ccc2nc(N3CCNCC3)nc(-c3ccccc3)c2c1 | 5 | . | 2 | 0 | 12* | -5 | -3 | -3 | -6 | 17*
Cc1cccc(NC2=Nc3ccccc3N3C2=Nc2c(c(C)nn2-c2ccccc2)C3c2ccc(O)c(O)c2)c1 (stereo not drawn) | 48* | 32 | -3 | ? | 0 | -5 | . | . | . | .
COc1ccc(Br)cc1/C=C(\C(=O)O)c1ccc(S(=O)(=O)N2CCCCC2)s1 | -1 | . | . | . | . | 6 | . | . | . | .
c1ccc(-c2cn(C[C@H]3CC[C@H](Cn4cc(-c5ccccn5)nn4)O3)nn2)nc1 | 2 | . | -6 | -1 | -2 | 5 | . | . | . | .
CCn1cnnc1SCC(=O)NCC1COc2ccccc2O1 (stereo not drawn) | -3 | . | . | . | . | -3 | . | . | . | .
CCCCN(CC)CCNC(=O)c1cc2c(=O)n(C)c3ccccc3c2n1C | 4 | -18 | -2 | -2 | 21* | 6 | -3 | 2 | -7 | 30*
SMILES | Bcl-xL primary | EBV gp42 inh | IMP-1 inh-1 | MEX-5 binding | VIM-2 inh | GLD-1 RNA inh | IMP-1 inh-2 | VIM-2 FRET ctr | TEM-1 counter | VIM-2 inh conf
Fc1ccccc1-c1n[nH]c(=S)n1CC1CCCO1 (stereo not drawn) | -2 | -7 | -3 | 2 | 35* | -4 | -4 | 61* | -6 | 44*
CC12CCC(=O)N1C(C(=O)NCCc1ccc(S(N)(=O)=O)cc1)CS2 (stereo not drawn) | 2 | . | -1 | -2 | -2 | 3 | . | . | . | .
CCCN(CCC)CCCNC(=O)c1cc2c(=O)n(C)c3ccccc3c2n1C | -1 | -20 | -2 | 3 | 26* | -4 | -3 | 1 | -6 | 30*
CNc1cc(C)c(C#N)c2nc3ccccc3n12 | 11 | . | -5 | 1 | 24* | 4 | -3 | 2 | -7 | 35*
Cc1c(OCC(=O)NCC(O)c2ccccc2)ccc2c(-c3ccccc3)cc(=O)oc12 (stereo not drawn) | -1 | . | -3 | -1 | 13* | 2 | -2 | 0 | -7 | 26*
Cc1ccc(OCCCC(=O)N(C)CC(=O)Nc2ccccc2Cl)cc1 | 5 | . | . | -5 | . | 5 | . | . | . | .
CC(=C/c1ccccc1)/C=N/n1c(-c2ccco2)n[nH]c1=S | -21 | 0 | -2 | 0 | 17* | -1 | -3 | 38* | -7 | 23*
O=C(COC(=O)c1ccccc1F)NC(=O)NC1CCCC1 | 4 | . | . | . | . | 3 | . | . | . | .
CCN1CCN(C(=O)Cn2nc(-c3ccc(Cl)cc3)ccc2=O)CC1 | 0 | -5 | -3 | 1 | 23* | 3 | -4 | -3 | -6 | 27*
O=C(COc1ccc2c3c(c(=O)oc2c1)CCC3)NCC(O)c1ccccc1 (stereo not drawn) | -3 | . | -1 | 1 | 14* | 4 | -2 | -2 | -6 | 23*
